Test results from the EternaBench riboswitch data.

System: MS2 coat protein
Test: apparent Kd, MS2 coat protein; higher = weaker binding; RNA-MaP array; FMN 200 µM where present
Method in brief: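 Two titrations, one without ligand and one with constant ligand, were run with SNAP-549-labelled MS2 coat protein from 0.7 or 1.5 nM, doubling to 3 µM. The targets were designs transcribed by stalled E. coli RNA polymerase on Illumina sequencing-chip clusters, in 100 mM Tris-HCl pH 7.5, 80 mM KCl, 4 mM MgCl2, BSA, DTT, yeast tRNA and Tween-20. The apparent Kd is the median of filtered per-cluster binding-curve fits, with green signal normalised to red-channel RNA signal and control-cluster median Fmax.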

[1] = designed as: OFF switch for flavin mononucleotide, no ligand
[2] = ligand present: flavin mononucleotide, designed as: OFF switch for flavin mononucleotide
[3] = designed as: ON switch for flavin mononucleotide, no ligand
[4] = ligand present: flavin mononucleotide, designed as: ON switch for flavin mononucleotide

Sequence	apparent Kd [1] [nM]	apparent Kd [2] [nM]	apparent Kd [3] [nM]	apparent Kd [4] [nM]
UUAGGACAAGCAGGAUAUGUAACAUGAGGAUCACCCAUGUUGAGACUUUGGCACUCCUACAUGCAGCAGAAGGGCUUCAAACCU	29.7	66.4		
UUAUUAUAUGUAGGAUAUGCAUAUUAUUAUUAUGCAGAAGGACAUGAGGAUCACCCAUGUAUAUUAUUAUUAUAUGUUAUAUAU	25.5	36.9		
UGUCGGAGCAGAGGAUAUACAUGAGGAUCACCCAUGUAAAUGGAAGAAGCCUGGAAACAGGCAAUGUAGAAGGCUGCUCCGACA	132	970		
UUGAGGUGCAAGAAGGGUCACAUGAGGAUCACCCAUGUCAUGUGAAGUCUCGAGAUUUUAUGUGGAUAGGAUAUUGCACCGAAC			203	113
UAUUCACAUGAGGAUCACCCAUGUAGAAGGCCGAGCCUGGCCACGGUUACAAGCCGUGGAGAGCCGGAGGAUAUACAGCUGGUG	140	27.8		
CAAUUUAUUGCAGGAUAUACAAUACAAUGAUUAGUAGAAGGGUAUAAUACAUGAGGAUCACCCAUGUCAUGUGUCAUAAUAACC	36.7	27.6		
AAGCCCUGAGGAUAUCUCAUCUCGCACAUGAGGAUCACCCAUGUUCUUCUCUGGGUUUCGAGAGAAGGCAGGCCUC	954	641		
ACGGAACAUGAGGAUCACCCAUGUAUCUGAGAUAAGCUCUCGCAGGAUAUUGAGAGAAGCCUAUUCGAGAAGGGUGACAGCAAA			90.1	30.1
AAUGUUUGAUUCCACUUACACAUGAGGAUCACCCAUGUUAUCGAGGAUAUGCAUUAGAGUGUUUAGCAGAAGGCGAUGUAAUUG	8.46	25		
UCAUUUCUGAAAGGAUAUUAAUUCAUGACGAUACAUGAGGAUCACCCAUGUUAAGAAGGUUCAAAUACAAAUAAUGCAUUGUUC	13.2	11.1		
AGGAAGUGAGGAUAUGCAGUCGCUAGUAGACGCUAGCACUUGUAGAAGGCACAUGAGGAUCACCCAUGUUUAAA	31.3	36.3		
UUAAUUAUACAAGGAUAUCUAUUGUUCUUUCGACAUACAUGAGGAUCACCCAUGUUAAUAUAUAUAGAGAAGGUGUAUUUUCAG			42.2	26.3
UAUAUAUAGUAAGGAUAUGUAUUUAUUUUACAAACAGAAGGUACUGACAUGAGGAUCACCCAUGUUUUAGUGUGGGCAUGUAGA	61.1	76.1		
AUUUUAAAGGGAGGAUAUACAUGAGGAUCACCCAUGUAAACGUGAGGAUCACCCAUGUAAACAAUGUAGAAGGCCUAUAUCUAU	86	74.1		
UGGUACUAGGGAGGAUAUGGGAAGAUACAUGAGGAUCACCCAUGUUUAAGAAUGCCGAGAGGCAACUAGAAGGCCCUAAUACCU			400	19.1
CCCUCAACAUGAGGAUCACCCAUGUAGGAUAUCGCUAUUGUAAUCAUGAAACAUGAUUACAAUAGCGAGAAGGACAUAUGUGGG	106	49.8		
UUUUAACAUGAGGAUCACCCAUGUGAGGAUAUCGAAAUUUAUAUUAAUAUUAAUUUUACGAGAAGGCACAUUUU	112	100		
UUGUGAGAGCAGGAUAUCUUAUUUUUUUUUUGUGGAGAAGGGCUGACAUGAGGAUCACCCAUGUGGUCCUAGAU	28.4	33.5		
GAAAAGGUAGGAUAUACGAAAAAAAAGGGUAGAAAAAAAACACAUGAGGAUCACCCAUGUAGAAGGACCAAAAG	31.9	94.1		
GCGUCAGAAUUAAUUGUGACAAGCAGAAGGCUAUAUCUUAUGUUAGACAUGAGGAUCACCCAUGUAGAGGAUAUGCAGUUACAC	7.87	14.2		
AAAUACCAAGGAUAUACAUGAGGAUCACCCAUGUACAAACCCGUGGAACGGAUCUUUGGUAGAAGGUGGACAUA	13.9	11.9		
CCUUUUGUAUAAGGAUAUGUAACAAGGCGUAGGUGGGUAGGACUUGCGCUUACAGAAGGUAUACAUGAGGAUCACCCAUGUCGA	32.4	240		
GAACGUGACAUGAGGAUCACCCAUGUUGCCUGAGCCAGGUCGUAGGAUAUCCUGAUGAUUAAUUUGGAGAAGGGCGACUGGGAA			34.4	14.3
UGGUUGGGAGGAUAUCCAAUAUAUGACAUGAGGAUCACCCAUGUUUCCACUCGUACCUCCGGAGAAGGCCCUUCCU	22.8	21.6		

Sequence	apparent Kd [1] [nM]	apparent Kd [2] [nM]	apparent Kd [3] [nM]	apparent Kd [4] [nM]
AUCGGGAGAGGAUAUACAUGAGGAUCACCCAUGUUGGGAACAUCGGUUUGUUAGUUGCGUAGAAGGCUCGGGCG	46.4	66.3		
UGGAUCAUGGGAGGAUAUCCUCAAGAGACAUGAGGAUCACCCAUGUAUUAUAAGCCGAAAGGCAUGGAGAAGGCCCAUGAUCCU			50.3	19
GGUCCAUCAUGAGGAUAUGGCACCUUAUUGGUGCCAGAAGGCAUGUCUUUAGACAUGAGGAUCACCCAUGUAAUAAAUUGGACC			1150	76.5
GUGAAGAUAGCAGGAUAUUUAUUUCCUACAUGAGGAUCACCCAUGUAGGUGAUCAGCCGAGUAAAGGAGAAGGGCUAUCUUUAC			30.9	21.3
UUACGUCCCAUUUACAUGAGGAUCACCCAUGUCGAAAGACAUGAGGAUAUGCUACCUAAUUGGUAGCAGAAGGCAUGGACGUCG			662	347
UCCUUGUCCUGAGGAUAUCCGUGGUUCCCGAAAGGAGAAGGCAGGACAUGAGGAUCACCCAUGUACCCAGAAAACGUGCAGAGU	163	273		
GGUGCGAUGUAGAAGGCAGAUCUGAUUCAGAUCUGAGGAUAUACAUGAGGAUCACCCAUGUAAAGGCACCGCACGAGAGUGCAA	7.12	11.3		
CGUAGCUCCUGUUCGAAUCUCCGUGAGGAUAUCUUCAGACAUGAGGAUCACCCAUGUACAAAGGAAGAGAAGGCACGGUCCGAU			4.86	4.33
AGGCUAUUAGGAUAUACAUGAGGAUCACCCAUGUCGAUCUACAGGCUACGGCACGGCAGUAGAAGGAAUGGCCG	15.7	16.7		
CAGAAUUGAGGAUAUGAUCAAUUUAACAUGAGGAUCACCCAUGUAUGGGAAUGAUUCUGAUCAGAAGGCGAUUCUU	1290	910		
UCACGGGACUAAGGAUAUAUGAGUACCAUUUACAUAGAAGGUAGAAUGUUAGAUCAUAAACUAAACAUGAGGAUCACCCAUGUU	19.4	18.6		
CACGUCAGGAAACGGAGCGGCCAACAUGAGGAUCACCCAUGUGAGGAUAUGCCUACUAAAAGUAGGCAGAAGGCGCAAUUGGCA	29.1	39.9		
AAUAACAGAGGAUAUACUGUUUUAUGUAUUUAUUAUUUUGAACAUGAGGAUCACCCAUGUAGAAGGCUGAUUGA	35.6	31.6		
GUAGCUAUCGGAGGAUAUUCAUACUGGAAACGGACAUGAGGAUCACCCAUGUGGCGAAAGCCUUGGGAGAAGGCUGAUAGCUAC			139	7.72
UGCUUCGUGUAAGGAUAUGCUGCCGUUUCGGCUGCAGAAGGUACUAUAAUACAUGAGGAUCACCCAUGUCUCUCGCUUUGCGGG			55.9	26.6
CUAUAUAAUGCCUCAUGUACAUGAGGAUCACCCAUGUUAACUUAGGAUAUAUUUAUAUUGAUAGAGUAGAAGGAAGUACUAUUU	14.2	12.9		
GUUGUUUGAGGAUAUACAUGAGGAUCACCCAUGUGUGUCCAUACGCGUGAGUCUUCGUGUAGAAGGCGGGCGGC	13.7	14.7		
GUAGCAUACCAAGGAUAUUCAUAUAAUAAGUAAACAUGAGGAUCACCCAUGUAGCGAGAGCCUUGGGAGAAGGUGGAAUGCUAC			58.7	46.7
AAGCAGGUAAUAAAGUAGAAAUACAUGAGGAUCACCCAUGUAUAGGAUAUCGUCAGGAAUACUGACGAGAAGGAUACAUCCUGC	15.3	18.6		
UUUUAACAUGAGGAUCACCCAUGUGAGGAUAUCGAAAUUUAUAUUAAUAUUAUUAAAUCGAGAAGGCACAUUUU	102	97.4		
GCCGAUUAAGUCAGGAUAUACCUAUGGAUACAUAGGUAGAAGGGACAUGAGGAUCACCCAUGUUCCUCUACGGC	12.9	25.8		
CUGAGCCUAGGAUAUACUGGCUGUAAGCUUGAUGCCUGCACACAUGAGGAUCACCCAUGUAGAAGGAGGCCAGG	17.2	21.1		
UCAGGCUUCGAGAAGGACAUGAGGAUCACCCAUGUUAAUUAGAAGCAGCCGUGAGGCUGCAUCAUGUAGGAUAUCGGAGUCUGC	7.16	24.8		
CGGAAAAGGUAGGAUAUGCUAGACGAAAGUCUAGCAGAAGGACCUACAUGAGGAUCACCCAUGUGUCCAAUCCG	56.3	24.7		
